Structures are written as SMILES.

One experiment relates to HCT-116. Description: Antiproliferative activity against human HCT-116 cells assessed as reduction in cell viability incubated for 72 hrs by SRB assay. Format: functional, cell-based. The settings on record: HCT-116, 72 h.
A further experiment deals with A549. In words: Antiproliferative activity against human A549 cells assessed as reduction in cell viability incubated for 72 hrs by SRB assay. Format: functional, cell-based. The conditions noted are these: A549, 72 h. The method, boiled down:
(§1)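 Cell lines grown at 37 °C in 5% CO₂: A549 in RPMI1640, MCF-7 in DMEM, each with 10% FBS plus penicillin/streptomycin/amphotericin B. Cells exposed to a range of compound concentrations for 72 h, then TCA-fixed and SRB-stained. Growth inhibition = 100 − 100×(OD sample − OD day 0)/(OD negative control − OD day 0). IC50 from non-linear regression of percent growth against concentration.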
In general terms: The SRB assay estimates cell density from bound dye.

For a further experiment, the system named is MCF7. In words: Antiproliferative activity against human MCF7 cells assessed as reduction in cell viability incubated for 72 hrs by SRB assay. Format: functional, cell-based. The settings on record: MCF7, 72 h. The method, boiled down:
as §1

In experiment [1] the target is Epidermal growth factor receptor (Homo sapiens, UniProt P00533). In words: Inhibition of EGFR (unknown origin) using FAM-labeled peptide as substrate incubated for 10 mins followed by substrate addition and measured after 1 hr by mobility shift assay. The method, boiled down:
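Mobility shift assay in 50 mM HEPES pH 7.5, 10 mM MgCl₂, 2 mM DTT, 0.0015% Brij35. Compound in 10-point DMSO dilution, run in duplicate. Enzyme preincubated with compound 10 min at room temperature. FAM-labeled peptide and ATP then added and reaction run at 28 °C for 1 h. Stopped with EDTA buffer; conversion turned into percent inhibition and fitted to a Hill equation for IC50.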

Sequence of Epidermal growth factor receptor (P00533 whole entry): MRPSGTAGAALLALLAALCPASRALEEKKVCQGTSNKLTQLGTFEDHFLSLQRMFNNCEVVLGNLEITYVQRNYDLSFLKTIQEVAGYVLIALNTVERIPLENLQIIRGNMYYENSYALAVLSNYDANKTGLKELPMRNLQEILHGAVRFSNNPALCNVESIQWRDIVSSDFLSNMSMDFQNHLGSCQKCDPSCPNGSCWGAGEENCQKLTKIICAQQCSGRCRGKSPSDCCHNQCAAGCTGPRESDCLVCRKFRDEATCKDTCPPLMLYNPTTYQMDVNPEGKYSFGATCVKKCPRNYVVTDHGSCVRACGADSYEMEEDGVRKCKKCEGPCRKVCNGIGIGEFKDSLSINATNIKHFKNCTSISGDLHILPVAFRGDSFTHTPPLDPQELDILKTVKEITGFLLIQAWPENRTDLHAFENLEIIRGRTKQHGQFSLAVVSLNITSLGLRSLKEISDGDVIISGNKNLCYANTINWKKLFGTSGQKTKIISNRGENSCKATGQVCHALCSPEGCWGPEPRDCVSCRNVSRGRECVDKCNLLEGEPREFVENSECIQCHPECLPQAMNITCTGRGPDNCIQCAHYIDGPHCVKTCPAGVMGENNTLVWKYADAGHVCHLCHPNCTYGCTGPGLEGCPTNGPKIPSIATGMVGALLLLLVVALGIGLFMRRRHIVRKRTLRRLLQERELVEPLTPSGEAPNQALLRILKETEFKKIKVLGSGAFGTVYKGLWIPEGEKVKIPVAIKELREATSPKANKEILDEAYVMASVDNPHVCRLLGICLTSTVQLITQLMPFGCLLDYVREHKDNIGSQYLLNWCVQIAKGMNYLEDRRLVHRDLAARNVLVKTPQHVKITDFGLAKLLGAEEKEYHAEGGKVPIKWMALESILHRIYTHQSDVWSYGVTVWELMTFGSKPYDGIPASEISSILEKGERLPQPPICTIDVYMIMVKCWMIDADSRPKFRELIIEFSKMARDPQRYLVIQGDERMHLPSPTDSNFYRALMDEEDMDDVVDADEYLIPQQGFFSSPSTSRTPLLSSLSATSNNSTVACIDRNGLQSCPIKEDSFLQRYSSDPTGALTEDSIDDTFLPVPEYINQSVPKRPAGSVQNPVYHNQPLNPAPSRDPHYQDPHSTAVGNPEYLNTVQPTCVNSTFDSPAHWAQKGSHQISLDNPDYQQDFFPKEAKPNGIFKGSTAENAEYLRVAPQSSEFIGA

Take `COc1ncc(-c2ccc3ncnc(Nc4ccc(OCCO)cc4)c3c2)cc1NS(C)(=O)=O`: the IC50 (as a rule, the concentration needed to halve the response being measured) in the experiment on HCT-116 turned out to be 4.86 µM; with A549, 5.2 µM; with MCF7, 3.27 µM.

With `COc1ncc(-c2ccc3ncnc(Nc4ccc(OCCO)c(Cl)c4)c3c2)cc1NS(=O)(=O)c1ccc(F)cc1F`, the figures for the concentration for half-maximal inhibition (IC50) with HCT-116, in the experiment with A549 and with MCF7 were 7.32 µM, 5.98 µM and 3.74 µM, respectively.

As to `CCCCS(=O)(=O)Nc1cc(-c2ccc3ncnc(Nc4ccc(OCCO)nc4)c3c2)cnc1OC`, the IC50 in the experiment with HCT-116 was more than 20 µM; with A549, 13.3 µM; in the experiment with MCF7, more than 20 µM.

As for `COc1ncc(-c2ccc3ncnc(Nc4cnn(CCCO)c4)c3c2)cc1NS(C)(=O)=O`, the values for the IC50 with HCT-116, in the experiment on A549 and in the experiment on MCF7 were 1.42 µM, 3.6 µM and 0.73 µM, respectively.

Consider `COc1ncc(-c2ccc3ncnc(Nc4cnn(CC(=O)O)c4)c3c2)cc1NS(=O)(=O)c1ccc(F)cc1F`, for which the half-maximal inhibitory concentration (IC50) came out at 1.54 µM in the experiment with HCT-116, 5.2 µM in the experiment with A549 and 0.7 µM in the experiment with MCF7.

As to `COc1ncc(-c2ccc3ncnc(Nc4cnn(CCC(=O)O)c4)c3c2)cc1NS(=O)(=O)c1ccc(F)cc1F`, the IC50 came to 1.29 µM with HCT-116, 3.84 µM in the experiment with A549 and 0.56 µM in the experiment on MCF7.

With `COc1ncc(-c2ccc3ncnc(Nc4ccc(OCCO)c(F)c4)c3c2)cc1NS(=O)(=O)c1ccc(F)cc1F`, the results for the IC50 in the experiment on HCT-116, with A549 and with MCF7 were 9.16 µM, 6.64 µM and 4.82 µM, respectively.

In the case of `COC(=O)Cn1cc(Nc2ncnc3ccc(-c4cnc(OC)c(NS(=O)(=O)c5ccc(F)cc5F)c4)cc23)cn1`, the concentration for half-maximal inhibition (IC50) with HCT-116 is 1.26 µM; in the experiment with A549, 4.28 µM; in the experiment with MCF7, 0.67 µM.

Turning to `COc1ncc(-c2ccc3ncnc(Nc4ccc(OCCO)nc4)c3c2)cc1NS(=O)(=O)c1ccc(F)cc1F`, the half-maximal inhibitory concentration (IC50) with HCT-116 is 2.34 µM; in the experiment on A549 it was 4.12 µM; with MCF7, 4.3 µM.

Regarding `COc1ncc(-c2ccc3nccc(-c4ccnnc4)c3c2)cc1NS(=O)(=O)c1ccc(F)cc1F` [OMIPALISIB], the IC50 in the experiment with HCT-116 is 0.14 µM; in the experiment with A549, 0.86 µM; in the experiment on MCF7 it was 0.03 µM.

As to `COc1ncc(-c2ccc3ncnc(Nc4cnn(CCO)c4)c3c2)cc1NS(C)(=O)=O`, the half-maximal inhibitory concentration (IC50) with HCT-116 stood at 1.49 µM; in the experiment on A549 it was 8.22 µM; in experiment [1], 2.52 µM; in the experiment with MCF7, 0.77 µM.

Take `COc1ncc(-c2ccc3ncnc(Nc4ccc(OCCO)nc4)c3c2)cc1NS(C)(=O)=O`: the figures for the 50% inhibitory concentration (IC50) with HCT-116, in the experiment on A549 and with MCF7 were 5.36 µM, 5.08 µM and 3.08 µM, respectively.

For `COc1ncc(-c2ccc3ncnc(Nc4ccc(OCCCO)nc4)c3c2)cc1NS(=O)(=O)c1ccc(F)cc1F`, the values for the IC50 in the experiment with HCT-116, with A549 and in the experiment on MCF7 were 3.68 µM, 9.36 µM and 6.12 µM, respectively.

Regarding `COc1ncc(-c2ccc3ncnc(Nc4cnn(CCCO)c4)c3c2)cc1NS(=O)(=O)c1ccc(F)cc1F`, the IC50 came to 0.48 µM in the experiment on HCT-116, 4.83 µM with A549 and 1.31 µM in the experiment with MCF7.

For the molecule `COc1ncc(-c2ccc3ncnc(Nc4ccc(OCCO)cc4)c3c2)cc1NS(=O)(=O)c1ccc(F)cc1F`, the IC50 in the experiment with HCT-116 was determined as 1.06 µM; in the experiment on A549 it was 2.69 µM; in the experiment on MCF7, 1.65 µM.

For `COc1cc(Nc2ncnc3ccc(-c4cnc(OC)c(NS(=O)(=O)c5ccc(F)cc5F)c4)cc23)ccc1OCCO`, the concentration for half-maximal inhibition (IC50) amounted to 5.72 µM in the experiment on HCT-116, 3.76 µM with A549 and 2.26 µM with MCF7.

Consider `COC(=O)CCn1cc(Nc2ncnc3ccc(-c4cnc(OC)c(NS(=O)(=O)c5ccc(F)cc5F)c4)cc23)cn1`, for which the IC50 in the experiment on HCT-116 came out at 0.97 µM; in the experiment on A549 it was 2.99 µM; in the experiment on MCF7, 0.49 µM.

These data come from ChEMBL document CHEMBL4665651, “Design, synthesis, and biological evaluation of some novel 4-aminoquinazolines as Pan-PI3K inhibitors” (Bioorg Med Chem, 2019).
